Results from PMC2780016 (Journal of medicinal chemistry, 2009).
“Also recorded” adds a separate entry of the source.

Assays:
Format in all cases: biochemical
[1] = biological target: T1, human liver CE, hCE1 (CES1) (Homo sapiens, UniProt P23141); experiment: Inhibition of hCE1 hydrolysis of 3; conditions: for Ki: read-out: hCE1 Ki ± SE, substrate 3 (o-nitrophenyl acetate); for inhibition of hCE1 (in words): substrate 3
T1 sequence (P23141 18-567): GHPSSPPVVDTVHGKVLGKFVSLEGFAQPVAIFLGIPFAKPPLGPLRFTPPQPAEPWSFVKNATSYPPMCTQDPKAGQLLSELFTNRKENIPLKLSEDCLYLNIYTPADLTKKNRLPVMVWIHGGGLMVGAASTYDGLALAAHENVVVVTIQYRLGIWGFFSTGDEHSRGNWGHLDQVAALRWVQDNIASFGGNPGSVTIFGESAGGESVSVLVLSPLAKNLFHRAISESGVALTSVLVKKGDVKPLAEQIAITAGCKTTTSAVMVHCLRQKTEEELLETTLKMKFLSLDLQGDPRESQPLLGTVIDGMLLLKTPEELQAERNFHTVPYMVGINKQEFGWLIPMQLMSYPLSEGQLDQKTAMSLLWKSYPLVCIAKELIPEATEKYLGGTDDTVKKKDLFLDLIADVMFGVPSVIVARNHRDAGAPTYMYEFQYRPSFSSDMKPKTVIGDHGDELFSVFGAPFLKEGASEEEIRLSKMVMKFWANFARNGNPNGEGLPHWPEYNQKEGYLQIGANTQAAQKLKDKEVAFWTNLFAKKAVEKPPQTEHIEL

[2] = biological target: T2, human intestinal CE (hiCE, CES2) (Homo sapiens, UniProt O00748)
T2 sequence (O00748 27-559): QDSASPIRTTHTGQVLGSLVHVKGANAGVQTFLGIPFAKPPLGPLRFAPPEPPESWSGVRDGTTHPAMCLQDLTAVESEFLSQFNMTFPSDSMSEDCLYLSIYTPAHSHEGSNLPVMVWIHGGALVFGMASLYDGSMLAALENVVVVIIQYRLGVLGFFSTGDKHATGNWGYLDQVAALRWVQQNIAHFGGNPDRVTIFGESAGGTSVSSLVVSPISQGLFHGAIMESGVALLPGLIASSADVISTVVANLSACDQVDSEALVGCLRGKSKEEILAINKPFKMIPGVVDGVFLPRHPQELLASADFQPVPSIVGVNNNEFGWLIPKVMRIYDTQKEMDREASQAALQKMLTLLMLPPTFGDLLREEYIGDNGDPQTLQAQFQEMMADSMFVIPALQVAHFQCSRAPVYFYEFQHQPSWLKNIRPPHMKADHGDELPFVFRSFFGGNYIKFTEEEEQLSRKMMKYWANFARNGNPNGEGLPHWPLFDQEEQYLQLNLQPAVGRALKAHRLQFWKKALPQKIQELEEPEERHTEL

hiCE = biological target: T3, hiCE (Homo sapiens, UniProt O00748); experiment: Inhibition of the metabolism of heroin and cocaine; conditions: data not shown; Hatfield et al, manuscript in preparation
T3 sequence (O00748 27-559): T2 sequence (O00748 27-559)

hBChE = hBChE (Homo sapiens, UniProt P06276); experiment: Inhibition of butyrylcholinesterase, butyrylthiocholine substrate; conditions: data not shown
Method in brief: (§1)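 Purified human AChE and BChE were obtained commercially. Test compounds were dissolved in DMSO (stock typically 10mM) immediately before analysis. Inhibition was measured by the previously reported method, with acetylthiocholine as substrate for hAChE and butyrylthiocholine for hBChE.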

hAChE = hAChE (Homo sapiens, UniProt P22303); experiment: Inhibition of acetylcholinesterase, acetylthiocholine substrate; conditions: data not shown
Method in brief: as §1

Chain of hAChE (P22303 32-614): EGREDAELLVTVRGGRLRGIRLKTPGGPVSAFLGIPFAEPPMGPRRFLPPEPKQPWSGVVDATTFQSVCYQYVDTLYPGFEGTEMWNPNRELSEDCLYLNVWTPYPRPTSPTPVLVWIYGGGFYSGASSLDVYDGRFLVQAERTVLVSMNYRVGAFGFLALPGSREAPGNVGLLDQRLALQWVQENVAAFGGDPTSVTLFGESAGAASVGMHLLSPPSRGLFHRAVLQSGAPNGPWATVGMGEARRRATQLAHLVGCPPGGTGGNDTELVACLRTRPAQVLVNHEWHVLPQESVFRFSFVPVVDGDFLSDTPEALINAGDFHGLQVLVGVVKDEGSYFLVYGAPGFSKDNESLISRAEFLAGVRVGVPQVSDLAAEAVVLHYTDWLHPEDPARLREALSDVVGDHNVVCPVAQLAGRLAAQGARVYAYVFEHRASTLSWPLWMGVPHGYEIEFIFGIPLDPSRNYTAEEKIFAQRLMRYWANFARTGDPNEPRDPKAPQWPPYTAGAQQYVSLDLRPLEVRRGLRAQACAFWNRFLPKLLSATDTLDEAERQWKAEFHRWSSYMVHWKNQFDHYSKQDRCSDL
Chain of hBChE (P06276 29-602): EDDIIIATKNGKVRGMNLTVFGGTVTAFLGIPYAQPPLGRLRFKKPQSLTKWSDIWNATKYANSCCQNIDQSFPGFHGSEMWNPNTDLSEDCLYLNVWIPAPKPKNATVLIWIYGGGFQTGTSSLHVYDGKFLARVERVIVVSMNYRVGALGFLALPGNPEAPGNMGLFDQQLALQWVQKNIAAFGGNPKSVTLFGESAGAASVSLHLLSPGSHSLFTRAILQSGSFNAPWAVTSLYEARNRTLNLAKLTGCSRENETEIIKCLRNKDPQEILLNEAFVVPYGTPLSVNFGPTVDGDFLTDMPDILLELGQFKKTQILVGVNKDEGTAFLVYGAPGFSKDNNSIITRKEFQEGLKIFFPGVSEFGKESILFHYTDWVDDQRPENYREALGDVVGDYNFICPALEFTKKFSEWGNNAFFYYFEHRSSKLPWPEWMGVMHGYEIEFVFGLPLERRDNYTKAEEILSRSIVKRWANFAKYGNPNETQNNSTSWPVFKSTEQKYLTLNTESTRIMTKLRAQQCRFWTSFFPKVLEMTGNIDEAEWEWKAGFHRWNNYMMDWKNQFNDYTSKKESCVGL

Compound | inhibition of hCE1 (in words) [1] | inhibition of hiCE (in words) ([2]; substrate 3) | inhibition of hBChE (in words) (hBChE) | inhibition of hAChE (in words) (hAChE) | also measured
4,6-dimethyl-N1,N3- diphenylbenzene-1,3- disulfonamide [compound 4] |  |  |  |  | Ki [1]: > 100 µM
O=S(=O)(Nc1ccc(NS(=O)(=O)c2ccc(Cl)cc2)cc1)c1ccc(Cl)cc1 [compound 11, N,N'-(1,4-phenylene)bis(4-chlorobenzenesulfonamide)] | weak activity |  |  |  | fold more potent against hiCE than hCE1 ([2]; ratio of Ki values hCE1 vs hiCE, substrate 3): over 250 fold
O=S(=O)(Nc1ccc(NS(=O)(=O)c2cccc(Br)c2)cc1)c1cccc(Br)c1 [compound 18, N,N'-(1,4-phenylene)bis(3-bromobenzenesulfonamide)] |  |  |  |  | inhibition of the metabolism of heroin and cocaine (in words) (hiCE): can also inhibit the metabolism of heroin and cocaine
O=S(=O)(Nc1ccc(NS(=O)(=O)c2cc(Cl)c(Cl)cc2Cl)cc1)c1cc(Cl)c(Cl)cc1Cl [compound 28, N,N'-(1,4-phenylene)bis(2,4,5-trichlorobenzenesulfonamide)] | inactive | did not inhibit the enzyme; also recorded: loss of biological activity; also recorded: do not inhibit hiCE; also recorded: inactive | inactive | inactive | 
O=C(O)c1ccc(S(=O)(=O)Nc2ccc(NS(=O)(=O)c3ccc(F)cc3)cc2)cc1 [compound 39, 4-(N-(4-(4-fluorophenylsulfonamido)phenyl)sulfamoyl) benzoic acid] | inactive | did not inhibit the enzyme; also recorded: do not inhibit hiCE; also recorded: inactive | inactive | inactive | 
CNC(=O)c1ccc(S(=O)(=O)Nc2ccc(NS(=O)(=O)c3ccc(F)cc3)cc2)cc1 [compound 41, 4-(N-(4-(4-fluorophenylsulfonamido)phenyl)sulfamoyl)-N-methyl benzamide] | inactive | did not inhibit the enzyme; also recorded: do not inhibit hiCE; also recorded: inactive | inactive | inactive | 
O=S(=O)(Nc1c(F)c(F)c(NS(=O)(=O)c2ccc(Br)cc2)c(F)c1F)c1ccc(Br)cc1 [compound 54, N,N'-(2,3,5,6-tetrafluoro-1,4-phenylene) bis(4-bromobenzenesulfonamide)] |  |  |  |  | inhibition of the metabolism of heroin and cocaine (in words) (hiCE): can also inhibit the metabolism of heroin and cocaine
O=S(=O)(Nc1ccc2c(c1)Cc1cc(NS(=O)(=O)c3ccccc3)ccc1-2)c1ccccc1 [compound 56] |  |  |  |  | fold more potent at inhibiting hiCE than compound 8 ([2]; comparison of inhibition constants of 8 and 56): ~11 fold
N,N'-(1,4-phenylene)bis(4-fluoro-2-methyl benzene sulfonamide) [compound 36] |  |  |  |  | Ki ([2]; read-out: hiCE Ki ± SE, substrate 3 (o-nitrophenyl acetate)): 0.273 ± 0.033 µM; Ki [1]: > 100 µM
